We go through 16 molecules from paper PMC3313684 (Journal of Natural Products, 2012).

≈ marks a conversion by molar mass, not a printed value. Like-named read-outs stand apart in the source and are kept apart here.

For experiment [1], the system named is Micrococcus luteus. Particulars: previously shown; cited from earlier work.
Experiment [2] has as its system Neisseria gonorrhoeae. Particulars: previously shown; cited from earlier work.
Another experiment concerns SW1736 cells. Kind of experiment: Anaplastic thyroid carcinoma cell line inhibition, SW1736. The format is cell-based, human.
In experiment [3] the test system is human umbilical vein endothelial cells (HUVEC). Briefly: HUVEC Matrigel cord formation assay. The format is cell-based. Particulars: 0.001 μg/mL, 24 h.
A further experiment has as its system tubulin. Briefly: Inhibition of [3H]colchicine binding to tubulin. Particulars: 10 μM compound, 1.0 μM tubulin, 5.0 μM [3H]colchicine.
Experiment [4] has as its system Micrococcus luteus. Briefly: Antimicrobial susceptibility, Micrococcus luteus. The format is cell-based. Particulars: read-out: MIC Micrococcus luteus. The gist of the method:
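Broth microdilution susceptibility to an established standard for aerobic bacteria, strain Presque Isle 456. Test compound was reconstituted in a small volume of sterile DMSO and diluted in medium just before the assay. MIC was the lowest concentration that stopped all visible growth (optically clear). Assays were repeated on separate days.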

The subject of a further experiment is KAT-4 cells. Kind of experiment: Anaplastic thyroid carcinoma cell line inhibition, KAT-4. The format is cell-based, human. Particulars: for GI50: Homo sapiens, KAT-4, read-out: KAT-4 GI50. In short, it runs like this: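 Growth inhibition by the NCI sulforhodamine B method. Cells were plated in RPMI1640 with 5% fetal bovine serum and grown 24 h. Serial dilutions of test compound were then added for 48 h. Plates were fixed with trichloroacetic acid, stained with sulforhodamine B and read by plate reader. GI50 is the concentration giving a 50% drop in net protein increase, calculated from optical density data.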

Experiment [5] deals with Neisseria gonorrhoeae. Kind of experiment: Antimicrobial susceptibility, Neisseria gonorrhoeae. The format is cell-based. Particulars: for MIC: Neisseria gonorrhoeae, read-out: MIC Neisseria gonorrhoeae; for MIC Neisseria gonorrhoeae: broth microdilution. The gist of the method: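 Neisseria gonorrhoeae ATCC 49226 tested by broth microdilution following standard bacterial dilution guidelines. MIC taken as the lowest concentration inhibiting all visible growth (optically clear). Assays repeated on separate days.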

`COc1ccc(/C=C\c2cc(OC)c(OC)c(OC)c2)cc1O` [1a, combretastatin A-4]: the “MIC Micrococcus luteus” value in the experiment on Micrococcus luteus [1] was 25-100 μg/disk. Also, in the experiment with Neisseria gonorrhoeae [2], the “MIC Neisseria gonorrhoeae” value is 25-100 μg/disk.

As for `COc1ccc(/C=C\c2cc(OC)c(OC)c(OC)c2)cc1OP(=O)([O-])[O-].[Na+].[Na+]` [1b, fosbretabulin], in the experiment with Micrococcus luteus [1], the “MIC Micrococcus luteus” value was 25-100 μg/disk. In the experiment on Neisseria gonorrhoeae [2], the “MIC Neisseria gonorrhoeae” value was 25-100 μg/disk.

For orientation: MIC means the smallest concentration in the dilution series that meets the test's criterion for growth inhibition. As to `COc1ccc(/C=C\c2cc(I)c(OC)c(OC)c2)cc1O` [9a, 3-Iodo-4,4′,5-trimethoxy-3′-hydroxy-Z-stilbene], in the experiment with SW1736 cells, the “times less active against the SW1736 line than against KAT-4” value is recorded as 100 ×. For the same molecule, in experiment [3], the “cord lengths and junction numbers” value is given as “markedly reduced”. Besides, the “inhibition of colchicine binding to tubulin, % inhibition ± SD” value in the experiment with tubulin is 100 ± 0.8%. Besides, the MIC in the experiment on Micrococcus luteus [4] lay in the range of 2 to 4 µg/mL (≈ 4.85 to 9.7 µM).

Usually GI50 stands for the concentration giving 50% growth inhibition. Regarding `COc1ccc(/C=C\c2cc(I)c(OC)c(I)c2)cc1O` [9c, 3,5-Diiodo-4,4′-dimethoxy-3′-hydroxy-Z-stilbene], the GI50 with KAT-4 cells lay in the range of 0.039 to 0.063 µg/mL (≈ 0.0768 to 0.124 µM). Also, the “times less active against the SW1736 line than against KAT-4” value in the experiment on SW1736 cells is given as 100 ×. Moreover, the “cord lengths and junction numbers” value in experiment [3] is “markedly reduced”. In addition, the “inhibition of colchicine binding to tubulin, % inhibition ± SD” value in the experiment with tubulin is 100 ± 0.3%. In addition, in the experiment with Micrococcus luteus [4], the MIC fell in the range of 4 to 16 µg/mL (≈ 7.87 to 31.5 µM).

For the molecule `COc1ccc(/C=C\c2cc(I)c(OC)c(OC)c2)cc1OP(=O)([O-])[O-].[K+].[K+]` [11a, Potassium 3-Iodo-4,4′,5-trimethoxy-Z-stilbene 3′-O-phosphate], the GI50 in the experiment on KAT-4 cells was 0.37 to 0.43 µg/mL.

Turning to `COc1ccc(/C=C\c2cc(I)c(OC)c(I)c2)cc1OP(=O)([O-])[O-].[K+].[K+]` [12a, Potassium 3,5-Diiodo-4,4′dimethoxy-Z-stilbene 3′-O-phosphate], the 50% growth inhibitory concentration (GI50) with KAT-4 cells fell in the range of 0.38 to 0.44 µg/mL. Further, the “times less inhibitory than the phenols 9a and 9c” value in the experiment on KAT-4 cells (KAT-4) was found to be 10 ×. Besides, the MIC in the experiment on Neisseria gonorrhoeae [5] was 0.5 to 4 µg/mL.

As for `COc1ccc(/C=C\c2cc(I)c(OC)c(I)c2)cc1OP(=O)([O-])[O-].[Na+].[Na+]` [12b, Sodium 3,5-Diiodo-4,4′-dimethoxy-Z-stilbene 3′-O-phosphate], the MIC in the experiment with Neisseria gonorrhoeae [5] was in the range of 32 to 64 µg/mL.

`COc1ccc(/C=C\c2cc(I)c(OC)c(I)c2)cc1OP(=O)([O-])[O-].[Li+].[Li+]` [12c, Lithium 3,5-Diiodo-4,4′-dimethoxy-Z-stilbene 3′-O-phosphate]: the MIC in the experiment with Neisseria gonorrhoeae [5] was 0.5 to 2 µg/mL.

Turning to `C1COCCN1.COc1ccc(/C=C\c2cc(I)c(OC)c(I)c2)cc1OP(=O)(O)O` [12d, Morpholine 3,5-Diiodo-4,4′-dimethoxy-Z-stilbene 3′-O-phosphate], the “MIC Neisseria gonorrhoeae” value in the experiment on Neisseria gonorrhoeae [5] was < 0.5 µg/mL.

Take “Glycine-OMe 3,5-Diiodo-4,4′-dimethoxy-Z-stilbene 3′-O-phosphate [12f]”: the “MIC Neisseria gonorrhoeae” value with Neisseria gonorrhoeae [5] is <0.5 to 1 µg/mL.

On to “Morpholine 3-Iodo-4,4′,5-trimethoxy-Z-stilbene 3′-O-phosphate [11d]”, for which, in the experiment on Neisseria gonorrhoeae [5], the “MIC Neisseria gonorrhoeae” value lay within 16 to 32 µg/mL.

Regarding “Piperdine 3,5-Diiodo-4,4′-dimethoxy-Z-stilbene 3′-O-phosphate [12e]”, in the experiment on Neisseria gonorrhoeae [5], the “MIC Neisseria gonorrhoeae” value was < 0.5 µg/mL.

Consider “Tris 3,5-Diiodo-4,4′dimethoxy-Z-stilbene 3′-O-phosphate [12h]”, for which the “MIC Neisseria gonorrhoeae” value with Neisseria gonorrhoeae [5] was <0.5 to 2 µg/mL.

In the case of “Tris 3-Iodo-4,4′,5-trimethoxy-Z-stilbene 3′-O-phosphate [11h]”, in the experiment on Neisseria gonorrhoeae [5], the “MIC Neisseria gonorrhoeae” value lay within 32 to 64 µg/mL.

With “Tryptophan-OMe 3,5-Diiodo-4,4′-dimethoxy-Z-stilbene 3′-O-phosphate [12g]”, the “MIC Neisseria gonorrhoeae” value with Neisseria gonorrhoeae [5] was < 0.5 µg/mL.

“Tryptophan-OMe 3-Iodo-4,4′,5-trimethoxy-Z-stilbene 3′-O-phosphate [11g]”: the “MIC Neisseria gonorrhoeae” value against Neisseria gonorrhoeae [5] lay within 4 to 8 µg/mL.
